From ChEMBL document CHEMBL5352489, “Development of potent and selective degraders of PI5P4Kγ” (Eur J Med Chem, 2023)
Activity calls are given as the source filed them. The calls are words filed in the database; no cut-off is given here.

Legend:
[1] = biological target: T1, Phosphatidylinositol 5-phosphate 4-kinase type-2 beta (Homo sapiens) (UniProt P78356); experiment: Induction of PI5P4Kbeta degradation in human MOLT-4 cells at 1 to 10 uM incubated for 6 hrs by Immunoblot analysis; type: cell-based; details: dose 1-10 µM
T1 sequence (whole entry): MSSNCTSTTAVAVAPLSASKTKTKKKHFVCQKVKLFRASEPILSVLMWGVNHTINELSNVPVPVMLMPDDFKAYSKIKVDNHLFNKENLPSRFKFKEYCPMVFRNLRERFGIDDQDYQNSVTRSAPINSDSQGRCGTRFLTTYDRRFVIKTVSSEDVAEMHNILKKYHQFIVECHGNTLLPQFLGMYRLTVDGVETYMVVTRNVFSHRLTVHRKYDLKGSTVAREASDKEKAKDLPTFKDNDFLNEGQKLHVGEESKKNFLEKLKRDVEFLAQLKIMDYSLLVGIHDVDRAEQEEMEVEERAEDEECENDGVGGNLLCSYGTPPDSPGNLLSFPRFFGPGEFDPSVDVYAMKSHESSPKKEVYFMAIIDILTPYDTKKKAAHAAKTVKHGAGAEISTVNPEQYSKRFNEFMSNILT
How it was run: (§1)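 MOLT-4 cells were grown in RPMI-1640 with L-glutamine, 10% FBS and 1% penicillin/streptomycin, then exposed to compound for 6 h. Cells were lysed in RIPA buffer (pH 8.0) with protease and phosphatase inhibitors, and protein was measured by BCA. Equal protein was run on 4–12% gels and blotted to PVDF. Membranes were probed with PI5P4Kα or PI5P4Kβ antibody at 4 °C overnight, then with IRDye secondary for 1 h at RT, and imaged on an Odyssey.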

[2] = biological target: T1, Phosphatidylinositol 5-phosphate 4-kinase type-2 beta (Homo sapiens); experiment: Binding affinity to full length wild type human PI5P4Kbeta by KINOMEscan KdELECT assay
[3] = biological target: T2, Phosphatidylinositol 5-phosphate 4-kinase type-2 alpha (Homo sapiens) (UniProt P48426); experiment: Binding affinity to full length recombinant human PI5P4Kalpha incubated for 30 mins in presence of ATP by HTRF assay
T2 sequence (whole entry): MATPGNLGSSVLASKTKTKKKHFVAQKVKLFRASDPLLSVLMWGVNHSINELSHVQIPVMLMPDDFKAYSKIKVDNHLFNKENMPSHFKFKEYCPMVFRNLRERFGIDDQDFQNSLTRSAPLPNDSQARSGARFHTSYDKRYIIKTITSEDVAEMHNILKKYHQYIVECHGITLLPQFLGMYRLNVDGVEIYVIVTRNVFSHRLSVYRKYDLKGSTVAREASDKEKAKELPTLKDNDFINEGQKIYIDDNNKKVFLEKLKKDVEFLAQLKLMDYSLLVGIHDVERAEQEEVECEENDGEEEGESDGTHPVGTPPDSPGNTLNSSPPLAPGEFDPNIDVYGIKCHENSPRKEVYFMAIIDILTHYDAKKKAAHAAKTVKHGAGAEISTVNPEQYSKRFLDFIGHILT

[4] = biological target: T2, Phosphatidylinositol 5-phosphate 4-kinase type-2 alpha (Homo sapiens); experiment: Induction of PI5P4Kalpha degradation in human MOLT-4 cells at 1 to 10 uM incubated for 6 hrs by Immunoblot analysis; type: cell-based; details: dose 1-10 µM; how it was run: as §1

Row | Activity [1] | Activity [2] | Activity [3] | Activity [4] | SMILES
1 | inactive | inactive | inactive | inactive | Cc1ncsc1-c1ccc([C@H](C)NC(=O)[C@@H]2C[C@@H](O)CN2C(=O)[C@@H](NC(=O)CCC(=O)Nc2ccc(C(=O)Nc3cccc(Nc4cc(-c5c[nH]c6ccccc56)ncn4)c3)cc2)C(C)(C)C)cc1
2 | inactive | inactive | inactive | inactive | Cc1ncsc1-c1ccc([C@H](C)NC(=O)[C@@H]2C[C@@H](O)CN2C(=O)C(NC(=O)CCCCCCC(=O)Nc2ccc(C(=O)Nc3cccc(Nc4cc(-c5c[nH]c6ccccc56)ncn4)c3)cc2)C(C)(C)C)cc1 (single isomer, unassigned)
3 | inactive | inactive | inactive | inactive | CC(=O)N[C@H](C(=O)N1C[C@H](O)C[C@H]1C(=O)N[C@@H](C)c1ccc(-c2scnc2C)cc1OCCCCCNC(=O)c1ccc(C(=O)Nc2cccc(Nc3cc(-c4c[nH]c5ccccc45)ncn3)c2)cc1)C(C)(C)C
4 | inactive | inactive | inactive | inactive | Cc1ncsc1-c1ccc([C@H](C)NC(=O)[C@@H]2C[C@@H](O)CN2C(=O)[C@@H](NC(=O)CCCCC(=O)Nc2ccc(C(=O)Nc3cccc(Nc4cc(-c5c[nH]c6ccccc56)ncn4)c3)cc2)C(C)(C)C)cc1
5 | inactive | inactive | inactive | inactive | Cc1ncsc1-c1ccc([C@H](C)NC(=O)[C@@H]2C[C@@H](O)CN2C(=O)[C@@H](NC(=O)CCCCCCCCC(=O)Nc2ccc(C(=O)Nc3cccc(Nc4cc(-c5c[nH]c6ccccc56)ncn4)c3)cc2)C(C)(C)C)cc1
